PMC4301979 (Nature chemical biology, 2015)
pIC50: −log10 of the molar value.

Columns and labels:
ABHD12 = conditions: read-out: IC50, competitive ABPP; brain serine hydrolases; cited from earlier work
ABHD16A/BAT5 = conditions: read-out: IC50, competitive ABPP; uncharacterized 60 kDa membrane enzyme tentatively identified as ABHD16A/BAT5; cited from earlier work
ABHD16A [1] = target: T1, ABHD16A (Homo sapiens, UniProt O95870); test: gel-based ABPP of LCLs treated in situ; format: cell-based; conditions: 1 µM, 4 h in situ
T1 sequence (O95870 1-558): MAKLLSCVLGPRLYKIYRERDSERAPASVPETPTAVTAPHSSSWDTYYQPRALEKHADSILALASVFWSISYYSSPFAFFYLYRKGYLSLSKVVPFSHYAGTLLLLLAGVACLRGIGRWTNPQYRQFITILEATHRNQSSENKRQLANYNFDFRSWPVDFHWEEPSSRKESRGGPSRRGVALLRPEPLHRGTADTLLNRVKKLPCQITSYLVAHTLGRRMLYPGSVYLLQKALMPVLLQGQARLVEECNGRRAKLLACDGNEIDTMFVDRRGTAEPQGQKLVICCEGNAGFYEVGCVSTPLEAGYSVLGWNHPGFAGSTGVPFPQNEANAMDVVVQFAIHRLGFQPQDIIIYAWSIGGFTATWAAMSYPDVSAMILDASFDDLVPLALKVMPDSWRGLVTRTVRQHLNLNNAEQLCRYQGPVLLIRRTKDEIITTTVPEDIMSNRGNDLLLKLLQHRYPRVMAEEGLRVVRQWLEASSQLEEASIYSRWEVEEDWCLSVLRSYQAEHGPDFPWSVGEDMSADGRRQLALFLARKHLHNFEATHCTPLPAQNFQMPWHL

ABHD16A [2] = target: T1, ABHD16A; test: competitive gel-based ABPP, K562 cells treated in situ; format: cell-based; conditions: in situ IC50 for ABHD16A, 4 h treatment, 37 °C
ABHD16A [3] = target: T1, ABHD16A; test: PS substrate; format: biochemical; conditions: 95% interval for the reported IC50 value, human ABHD16A PS lipase activity
COLO205 cells = test: LC-MS-based lipid profiling of treated cells; format: cell-based, human; conditions: COLO205, 1 μM, 4 h
How it was run: (§1)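 Cells grown in RPMI 1640 with 10% FCS and penicillin-streptomycin. 3 x 10^6 cells washed, then exposed to test compound (1 μM) or DMSO for 4 h at 37 °C, 5% CO2, in serum-free, phenol red-free RPMI. Media and cells extracted with 2:1 CHCl3:MeOH plus internal standards. Lipids quantified by LC-MS MRM (ESI) as peak area versus unnatural internal standard, normalized to cell number.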

ABHD16A [4] = target: T1, ABHD16A; test: biochemical; format: binding
[5] = test system: thioglycollate-elicited mouse peritoneal macrophages; test: secreted cytokines of thioglycollate-elicited peritoneal macrophages; format: cell-based; conditions: 4 h
How it was run: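 Peritoneal macrophages elicited by thioglycollate from wild-type, ABHD12−/− or ABHD16A−/− mice. 2 x 10^6 cells allowed to adhere 2 h, then washed. Test compound (1 μM) or DMSO applied for 4 h in serum-free, phenol red-free RPMI, then LPS (5 μg/mL, 7 h, in PBS). Cytokines measured in 0.5 mL harvested medium by mouse single-analyte ELISA.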

[6] = test system: thioglycollate-elicited mouse peritoneal macrophages; test: cellular and secreted lyso-PS of thioglycollate-elicited peritoneal macrophages; format: cell-based; conditions: 4 h
How it was run: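 Thioglycollate-elicited peritoneal macrophages from wild-type, ABHD12−/− or ABHD16A−/− mice. 2 x 10^6 cells plated and adhered 2 h at 37 °C. Washed, then test compound (1 μM) or DMSO given for 4 h in serum-free, phenol red-free RPMI. LPS 5 μg/mL in PBS for 7 h. Media (4 mL) and cells extracted with CHCl3:MeOH. Lipids quantified by LC-MS MRM against internal standards, normalized to cell number.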

[7] = test system: PS lipase activity of human LCLs; test: PS lipase activity of membrane proteomes of lymphoblast cell lines; format: biochemical; conditions: 1 µM, 30 min, 37 °C; all LCL samples
How it was run: (§2)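 Membrane proteome (20 μg) incubated with 100 μM lipid substrate in PBS (100 μL), shaking, […] for 30 min. Quenched with 2:1 CHCl3:MeOH and internal standard, then extracted twice. Product quantified by LC-QTOF-MS, ESI negative mode, as peak area relative to internal standard. Non-enzymatic rate from heat-denatured proteome (95 °C, 15 min) subtracted.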

mouse ABHD16A = target: T2, mouse ABHD16A (Mus musculus, UniProt Q9Z1Q2); test: competitive gel-based ABPP, mouse ABHD16A-transfected HEK293T proteome; format: binding
T2 sequence (Q9Z1Q2 1-558): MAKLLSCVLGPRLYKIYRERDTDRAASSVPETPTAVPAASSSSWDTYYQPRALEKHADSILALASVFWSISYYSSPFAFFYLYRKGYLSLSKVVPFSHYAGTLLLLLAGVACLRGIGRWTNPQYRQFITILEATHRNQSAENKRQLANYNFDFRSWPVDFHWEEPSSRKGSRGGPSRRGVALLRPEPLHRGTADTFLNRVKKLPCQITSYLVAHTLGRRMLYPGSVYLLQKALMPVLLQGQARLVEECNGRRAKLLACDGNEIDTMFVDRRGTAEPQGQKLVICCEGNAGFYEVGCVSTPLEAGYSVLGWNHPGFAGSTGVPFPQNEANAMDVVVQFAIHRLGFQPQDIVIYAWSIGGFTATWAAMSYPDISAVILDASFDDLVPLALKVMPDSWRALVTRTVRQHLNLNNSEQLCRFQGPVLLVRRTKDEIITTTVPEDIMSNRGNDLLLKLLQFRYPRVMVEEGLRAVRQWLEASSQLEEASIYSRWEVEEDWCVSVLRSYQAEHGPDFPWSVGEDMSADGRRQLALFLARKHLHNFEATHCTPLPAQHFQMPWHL

ABHD16A [8] = target: T1, ABHD16A; test: ABPP-SILAC of serine hydrolase activities in COLO205 cells treated in situ; format: cell-based; conditions: 1 μM, 4 h, 37 °C
[9] = test system: additional off-targets (serine hydrolase activities); test: as above; format: cell-based, human; conditions: 1 μM, 4 h, 37 °C
[10] = test system: human lymphoblast cell lines (LCLs); test: targeted LC-MS analysis of lyso-PS in LCLs; format: cell-based; conditions: 1 μM, 4 h
How it was run: as §1

[11] = test system: PS lipase activity of mouse peritoneal macrophages; test: PS lipase activity of membrane proteomes of peritoneal macrophages; format: biochemical; conditions: vehicle- and LPS-stimulated macrophages; 1 µM, 30 min, 37 °C
How it was run: as §2

[12] = target: T3, ABHD16A (WT and S355A mutant) (Homo sapiens, UniProt O95870); test: activity-dependent labeling of ABHD16A in transfected HEK293T cell lysates; format: binding; conditions: 0.2 µM, 30 min, 37 °C
T3 sequence (O95870 1-558): T1 sequence (O95870 1-558)

[13] = ABHD12−/− macrophages, pre-treatment 1 μM
[14] = ABHD16A−/− macrophages, basal or LPS stimulation, 1 µM
[15] = wild-type macrophages, pre-treatment 1 μM, LPS 5 μg/mL, 7 h

CCCCCCCCCCC[C@@H](C[C@@H]1OC(=O)[C@H]1CCCCCC)OC(=O)[C@H](CC(C)C)NC=O [THL, tetrahydrolipstatin]
pIC50 (ABHD12): ~7.00
pIC50 (ABHD16A/BAT5): ~7.00

CCCCCCCCCCCCCC1OC(=O)/C1=C\CCCCC(N)=O (centres unmarked) [KC01]
inhibition of ABHD16A in LCLs by gel-based ABPP (ABHD16A [1]): confirmed inhibition
pIC50 (ABHD16A [2]): ~6.52
pIC50 (ABHD16A [3]): 6.98 to 7.16
cellular lyso-PSs versus DMSO-treated control cells (COLO205 cells): significant reductions
other lipids (PSs, PCs, PEs, lyso-PCs, lyso-PEs, MAGs) (COLO205 cells): No changes
secreted lyso-PSs (18:1 and 18:0) (COLO205 cells; serum-free media): decreased
pIC50 (ABHD16A [4]): 6.30 to 6.70
LPS-induced increases in cytokine secretion [5, 13]: blocked
secreted proinflammatory cytokines (IL-6 and TNF-α) [5, 14]: no changes
LPS-induced cytokine release [5, 15]: significantly blunted
LPS-induced increases in lyso-PSs [6, 13]: blocked
cellular or secreted lyso-PS and other measured lipids [6, 14]: no changes
basal and LPS-induced increases in cellular and secreted lyso-PSs [6, 15]: reduced
PS lipase activity of LCL membrane proteomes [7]: inhibited
pIC50 (mouse ABHD16A): 6.30 to 6.70
light:heavy ratio for ABHD16A (ABPP-SILAC) (ABHD16A [8]): 0.02
partial inhibition of a handful of additional off-targets (ABPP-SILAC) [9]: 50–80%
secreted lyso-PSs of the ABHD12-null LCL ([10]; PHARC subject-derived LCL): significantly lowered
cellular lyso-PSs of LCLs ([10]; all LCLs): decreased cellular lyso-PSs
PS lipase activity of macrophage membrane proteomes [11]: blocked

CCCCCCCCCCCCCC1OC(=O)/C1=C\CCCC(=O)NCCCCCNC(=O)c1ccc(-c2c3ccc(=[N+](C)C)cc-3oc3cc(N(C)C)ccc23)c(C(=O)[O-])c1 (centres unmarked) [WHP01]
labeling of ABHD16A by fluorescent probe [12]: labeled WT-ABHD16A but not the catalytic serine S355A mutant
